Assays:
[1] = tested on: DNA; assay: Induction of Escherichia coli pBR322 DNA cross-linking at 1 mM after 12 hrs in presence of GSH by agarose gel electrophoresis relative to control; type: nucleic-acid assay
How it was run: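 Linearized pBR322 plasmid DNA in phosphate buffer pH 7.3 with 1 mM agent plus 2 mM GSH. Cross-linking resolved by denaturing alkaline agarose gel electrophoresis, untreated plasmid as control lane. Yield given as percent cross-linked DNA.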

[2] = Stability of the compound under electrospray ionisation mass spectra condition; type: physicochemical
[3] = Stability in pH 7.3 phosphate buffer saline measured within 1.5 hrs by 1H-NMR analysis; type: physicochemical; conditions: pH 7.3, 1.5 h
[4] = L-cysteine reactivity in pH 7.3 phosphate buffer assessed as color change from red to orange at 5 mM measured after 1 min; type: physicochemical; conditions: pH 7.3, 1 min, 5000 µM
How it was run: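 Agent at 5, 2.5 or 1 mM in phosphate buffer pH 7.3, mixed with L-Cys at twice the agent concentration (10, 5, 2 mM). Color change scored visually against agent-alone samples.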

[5] = L-arginine reactivity in DMSO-d6/D2O mixture assessed as 1,4-Dihydroxy-2, 5-di-(trimethylammonium iodide-methyl)phenyl formation at 5 mM by 1H-NMR analysis
[6] = Drug metabolism in pH 7.3 phosphate buffer saline assessed as 2, 4-dinitrobenzene sulfonic acid formation measured immediately by 1H-NMR analysis
[7] = L-valine reactivity in DMSO-d6/D2O mixture assessed as 1,4-Dihydroxy-2, 5-di-(trimethylammonium iodide-methyl)phenyl formation at 5 mM by 1H-NMR analysis
[8] = Drug metabolism in pH 7.3 phosphate buffer saline assessed as 1,1'-(2-(2,4-dinitrophenylsulfonyloxy)-5-hydroxy-1,4-phenylene)bis(N,N,N-trimethylmethanaminium)iodide formation measured after 5 mins by 1H-NMR analysis
[9] = Beta-alanine reactivity in DMSO-d6/D2O mixture assessed as 1,4-Dihydroxy-2, 5-di-(trimethylammonium iodide-methyl)phenyl formation at 5 mM by 1H-NMR analysis
[10] = Glycine reactivity in DMSO-d6/D2O mixture assessed as 1,4-Dihydroxy-2, 5-di-(trimethylammonium iodide-methyl)phenyl formation at 5 mM by 1H-NMR analysis
[11] = L-proline reactivity in DMSO-d6/D2O mixture assessed as 1,4-Dihydroxy-2, 5-di-(trimethylammonium iodide-methyl)phenyl formation at 5 mM by 1H-NMR analysis
[12] = Drug metabolism in pH 7.3 phosphate buffer saline assessed as 1,4-Dihydroxy-2, 5-di-(trimethylammonium iodide-methyl)phenyl formation measured after 0.5 to 6 hrs by 1H-NMR analysis

SMILES	Activity [1] [%]	Drug metabolism [4]	Stability [2]	also measured
Cc1cc(C[N+](C)(C)C)c(O)c(C[N+](C)(C)C)c1.[I-].[I-]	0		Unstable	
C[N+](C)(C)Cc1cc(O)c(C[N+](C)(C)C)cc1O.[I-].[I-]	43		Unstable	
C[N+](C)(C)Cc1cc(OS(=O)(=O)c2ccc([N+](=O)[O-])cc2[N+](=O)[O-])c(C[N+](C)(C)C)cc1O				Drug metabolism [12]: Metabolite not detected

More lines, main results first:

Activity [1] [%]	Drug metabolism [4]	SMILES	Stability [2]	also measured
0	Metabolite_Detected	C[N+](C)(C)Cc1cc(-c2ccc(OS(=O)(=O)c3ccc([N+](=O)[O-])cc3[N+](=O)[O-])c(C[N+](C)(C)C)c2)ccc1OS(=O)(=O)c1ccc([N+](=O)[O-])cc1[N+](=O)[O-].[I-].[I-]		Stability [3]: Stable
0		C[N+](C)(C)Cc1cc(-c2ccc(O)c(C[N+](C)(C)C)c2)ccc1O.[I-].[I-]	Unstable	
34	Metabolite_Detected	C[N+](C)(C)Cc1cc(OS(=O)(=O)c2ccc([N+](=O)[O-])cc2[N+](=O)[O-])c(C[N+](C)(C)C)cc1OS(=O)(=O)c1ccc([N+](=O)[O-])cc1[N+](=O)[O-].[I-].[I-]		Drug metabolism [5]: Metabolite not detected; Drug metabolism [6]: Metabolite detected; Drug metabolism [7]: Metabolite not detected; Drug metabolism [8]: Metabolite detected; Drug metabolism [9]: Metabolite not detected; Drug metabolism [10]: Metabolite not detected; Drug metabolism [11]: Metabolite not detected
0	Metabolite_Detected	Cc1cc(C[N+](C)(C)C)c(OS(=O)(=O)c2ccc([N+](=O)[O-])cc2[N+](=O)[O-])c(C[N+](C)(C)C)c1.[I-].[I-]		

— ChEMBL document CHEMBL4308895, “A thiol-inducible and quick-response DNA cross-linking agent” (Bioorg Med Chem Lett, 2019)
